Source: PubChem BioAssay
OX1R antag-1: antagonists of human orexin 1 receptor (OX1R); O43613; OX1R-expressing cells, FRET antagonist read-out; inhibition, % at 6.6 µM; hit rate 1.8% among 330,000; in the data active = inhibition mostly above about 38%, no sharp cut-off; inactive = mostly below about 40%;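 note: 0% = agonist challenge alone and 100% = reference antagonist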
Target sequence (O43613 whole entry, looked up): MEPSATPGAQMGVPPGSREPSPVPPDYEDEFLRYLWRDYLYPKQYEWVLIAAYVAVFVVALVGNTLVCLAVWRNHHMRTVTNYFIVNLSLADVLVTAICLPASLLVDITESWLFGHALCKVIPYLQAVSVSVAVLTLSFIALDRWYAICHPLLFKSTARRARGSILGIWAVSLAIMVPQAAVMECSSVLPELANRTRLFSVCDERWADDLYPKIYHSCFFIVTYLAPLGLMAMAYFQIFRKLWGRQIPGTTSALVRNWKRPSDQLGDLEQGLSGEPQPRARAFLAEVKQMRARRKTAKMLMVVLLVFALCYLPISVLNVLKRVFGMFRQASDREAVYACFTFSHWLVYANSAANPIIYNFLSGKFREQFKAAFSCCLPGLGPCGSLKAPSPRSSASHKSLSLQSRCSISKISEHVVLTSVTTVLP
TAAR1 ag: human TAAR1 agonism. Q96RJ0. CHO RD-HGA16 TAAR1, Fluo-8 calcium fluorescence; vehicle wells 0%, saturating PEA agonist 100%. activation, % at 3 µM. hit rate 0.99% among 360,000. AID 624467;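 active = activation above the mean activation of all test compounds in the run plus 3 SD, cut at about 38% in these data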
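Test system: RD-HGA16 (CHO) cells co-expressing Gα16 and hTAAR1; dosing: one-point dosing at 3 µM (nominal); timing: 17-24 h seeding, 75 min 37 °C dye, 30 min RT; signal: kinetic Fluo-8 calcium fluorescence; read-out basis: % activation relative to PEA EC100 response; controls: DMSO and PEA EC100; replicates: n 1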
OX1R antag-2: blocks the human orexin 1 receptor; O43613; CHO/OX1R cells, Fluo-8 calcium fluorescence, orexin A; inhibition, % at 5 µM; hit rate 0.43% among 330,000; AID 434989;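 active = inhibition above its plate's threshold, mean inhibition of all tested compounds on the plate plus 3 SD, cut at about 37% in these data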;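 note: 0% = orexin A challenge wells and 100% = SB-334867-A antagonist wells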
CHO parental Ca: counter-screen: ATP calcium response change in parental CHO cells; parental CHO-K1, ATP-induced calcium, Fluo-8 fluorescence; hit rate 0.63% among 330,000; inhibition, % at 5.6 µM;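 active = inhibition above that plate's mean sample inhibition plus 3 SD, cut at about 26% in these data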;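 note: 0% = ATP-challenged DMSO wells and 100% = DMSO wells without ATP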
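Assay system – parental CHO cells · Reagent – ATP stimulus · Detection – intracellular calcium via Fluo-8 no-wash fluorescent dye · Evaluation – percent inhibition of ATP-evoked calcium rise, normalized to controls · Controls – ATP wells versus no-ATP DMSO wells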
GPR7 antagonist: blocks human GPR7 receptor signaling; P48145; GPR7-expressing cells, fluorescence antagonist assay; inhibition, % at 4.4 µM; hit rate 1.1% among 290,000; in the data active = inhibition above about 16%, passing the limit was not always enough;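 note: cells stimulated with the agonist NPW; 0% = agonist with vehicle and 100% = vehicle without agonist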
TAAR1 antag: antagonists of human TAAR1; inhibition, % at 3 µM; CHO RD-HGA16 TAAR1, Fluo-8 calcium fluorescence, antagonist; Q96RJ0; hit rate 1.5% among 360,000;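 active = inhibition above a per-plate cutoff, the mean inhibition of test compounds on that plate plus 3 SD, cut at about 49% in these data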;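 note: 0% = DMSO plus EC80 beta-PEA response and 100% = DMSO alone without agonist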
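Test system: hTAAR1-expressing CHO RD-HGA16 cells, Gα16-coupled; Probe or stimulus: EC80 β-phenethylamine stimulus; Compound dosing: single nominal final test compound concentration of 3 µM; Timing: 140 s kinetic read after compound, 140 s after agonist; Signal: Fluo-8 calcium-sensitive fluorescence; Measure: % inhibition of agonist calcium response; Controls: DMSO and EC80 PEA controls.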
TAAR1 ag conf: confirmation of human TAAR1 agonists; shares compounds with TAAR1 ag; CHO RD-HGA16 TAAR1, Fluo-8 calcium fluorescence; scaled: DMSO 0%, maximal phenethylamine 100%; activation, % at 3 µM; hit rate 82% among 2,400; AID 651783;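 active = activation above a cutoff set at the run's mean compound activation plus 3 SD, cut at about 39% in these data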
Ga16 ag counter: counter-screen for TAAR1 agonists: nonselective agonists in parental cells; shares compounds with TAAR1 ag; CHO-Ga16 parental, Fluo-8 calcium fluorescence; normalized to maximal ATP response, DMSO zero; activation, % at 3 µM; hit rate 50% among 2,400; AID 651787;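 active = activation above the run cutoff, the mean activation over all tested wells plus 3 SD, cut at about 12% in these data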;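 note: 0% = DMSO wells and 100% = maximal ATP response on the peak over basal ratio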
TAAR1 desensitize: human TAAR1 agonist that also desensitizes the receptor; shares compounds with TAAR1 ag; CHO RD-HGA16 hTAAR1, Fluo-8 calcium, beta-PEA response inhibition; inhibition, % at 3 µM; hit rate 46% among 2,400; AID 651951;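 active = inhibition above the run cutoff, the mean inhibition of all test compounds plus 3 SD, cut at about 49% in these data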;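 note: beta-PEA stimulus applied at its EC80; loss of beta-PEA calcium signal after compound pretreatment read as receptor desensitization; 0% = DMSO with beta-PEA at EC80 and 100% = DMSO alone without agonist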
Ga16 nonsel ant: counter-screen for TAAR1 agonists: nonselective Ga16 antagonists | inhibition, % at 3 µM | CHO-Ga16 ATP-induced calcium, Fluo-8 fluorescence | shares compounds with TAAR1 ag | hit rate 39% among 2,400;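 active = inhibition above the plate's mean compound inhibition plus 3 SD, computed per plate, cut at about 22% in these data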;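 note: 0% = EC80 ATP with DMSO and 100% = DMSO wells without ATP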
* hit, by the source's call; . = no result shown. Sampled rows, rich in hits. Any-hit rate of the full collection: about 4.6%.

SMILES | OX1R antag-1 | TAAR1 ag | OX1R antag-2 | CHO parental Ca | GPR7 antagonist | TAAR1 antag | TAAR1 ag conf | Ga16 ag counter | TAAR1 desensitize | Ga16 nonsel ant
NC(=O)c1cc(-c2csc(NCCc3ccccc3)n2)ccc1O | 15.2 | 48.8* | -17.3 | -16.3 | -1.0 | -10.8 | 45.9* | 6.3 | 21.2 | 18.7
O=C(NCCc1cccs1)C1CC(c2cccc(F)c2)=NO1 (stereo not given) | 18.6 | 58.6* | -12.2 | 2.6 | . | 85.0* | 73.3* | 4.7 | 93.5* | 3.8
NC(c1ccccc1)c1csc(NC(=O)NCCc2ccccc2)n1 (stereo not given) | . | 62.4* | . | . | . | 11.2 | 28.1 | 4.6 | 15.6 | 15.3
S=C(NCCc1ccccc1)Nc1c(Cl)cccc1Cl | 17.5 | 67.6* | -36.2 | -23.4 | -5.3 | 36.5 | 78.2* | -0.1 | 80.1* | 8.9
CCC(/C=C1\Oc2ccc(OC)cc2N1C)=C\c1sc2ccccc2[n+]1CCCS(=O)(=O)[O-] | . | 4.3 | . | . | . | -4.3 | . | . | . | .
COc1ccc(-c2cc(C(=O)N3CCCCC3)c3ccccc3n2)cc1 | 6.6 | 5.7 | -20.1 | -34.7 | . | 15.0 | . | . | . | .
CCOC(=O)C1=C(C)NC(C)=C(C(=O)OCC)C1c1ccccc1/C=C/C(=O)OC(C)(C)C | 30.7 | . | -56.9 | -0.3 | . | . | . | . | . | .
COc1cc(N/N=C/c2ccccc2O)ncn1 | 10.6 | 49.3* | -13.3 | 5.4 | -4.2 | 5.0 | 57.1* | 8.6 | 53.1* | 11.4
Cc1ccc([C@H]2C[C@@H](O)[C@H](n3cc(C4CC4)nn3)CN2Cc2cccs2)cc1 | . | 3.3 | . | . | . | -30.4 | . | . | . | .
O=C(O)c1ccc(-c2noc(-c3ccccc3C(F)(F)F)n2)cc1 | -6.2 | 81.9* | 11.2 | 10.3 | . | 14.0 | 28.2 | 19.9* | 19.5 | 23.7*
O=C(c1ccc(Cl)s1)N1CCN(S(=O)(=O)c2ccc(Cl)cc2)CC1 | 9.3 | -0.3 | -17.1 | -14.0 | . | 7.8 | . | . | . | .
Cc1ccc(CC(=O)Nc2nccs2)cc1 | -1.1 | 3.7 | -25.2 | 2.0 | 15.9 | -22.3 | . | . | . | .
Oc1c(C(c2cccs2)N2CCN(c3ccccc3)CC2)ccc2cccnc12 (stereo not given) | 28.3 | . | -15.8 | -3.0 | -10.0 | . | . | . | . | .
O=c1cc(CSc2nnnn2-c2ccccc2)nc(Nc2ccc(F)cc2)[nH]1 | 16.5 | 66.5* | 19.6 | -5.8 | 19.3 | 31.6 | 97.2* | 5.2 | 67.1* | 25.6*
O=C(CSc1ccccc1)Nc1ccc(C(=O)Nc2ccc(O)cc2)cc1 | . | 75.2* | . | . | 4.9 | 27.3 | 1.1 | -0.3 | 2.8 | 13.6
Cn1c(=O)oc2cc(S(=O)(=O)N3CCN(c4ccccc4F)CC3)ccc21 | 10.4 | 3.4 | 4.7 | 2.7 | 4.6 | -11.1 | . | . | . | .
Cc1ccc(C(=O)NNC(=S)NC(=O)c2ccco2)cc1 | 11.0 | 110.7* | 64.2* | 65.8* | 4.8 | 33.6 | 100.7* | 81.8* | 46.8 | 46.7*
Cc1cc(C)c2c(=O)n(CC(=O)Nc3ccc(Cl)cc3)sc2n1 | 10.2 | 86.7* | 45.2* | 56.0* | -7.6 | 80.1* | 100.0* | 60.9* | 87.3* | 68.1*
CC(=O)Nc1ccc(NC(=O)c2ccc(-c3ccccc3Cl)o2)cc1 | . | 57.9* | . | . | . | 53.5* | 40.2* | 43.4* | 56.9* | 38.2*
C=C(C)CN(CC)C(=O)COc1ccc(S(=O)(=O)Nc2ccc(OC)cc2)cc1 | 9.4 | 63.0* | 1.9 | -4.1 | 8.4 | 14.2 | 59.1* | 30.0* | 23.3 | 22.2*
COc1ccc(-c2cc(-c3nnc(COC(=O)c4ccc(O)cc4)o3)c3ccccc3n2)cc1OC | 13.4 | 15.7 | -12.0 | -7.5 | 1.2 | 48.4 | . | . | . | .
